Assay results from article PMC2807935 (Naunyn-Schmiedeberg's Archives of Pharmacology, 2010).
Several values for one entry are separate records, joined by “and”; a condition that tells them apart may be missing. Equal entries are not always repeated.

Columns and labels:
[1] = at 200 mg; ref Brune and Hinz [2004]; Hinz et al. [2007]; cited from earlier work
[2] = Secondary clinical parameters: pain scores, analgesic consumption, side effects; type: in vivo, human
[3] = Pharmacokinetics of oral etoricoxib in plasma, CSF and tissue exudate; type: in vivo, human; conditions: for Tmax: t max
[4] = test system: PGE2 production in tissue; assay: PGE2 concentrations in tissue exudate; type: in vivo, human
Procedure, shortened: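 Patients given oral 120 mg or placebo at 7.00 am on postoperative day 1 after non-cemented hip arthroplasty. Hip drain emptied 1 h before each scheduled time (0, 1, 3, 8, 12, 24 h), then exudate collected over 60 min. Exudate centrifuged, supernatant frozen at −30°C. PGE2 measured by enzyme immunoassay (LOQ 15 pg/mL). Times are collection-interval midpoints; changes expressed versus baseline.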

[5] = cited from earlier work
plasma proteins = conditions: ref Agrawal et al. [2003b]; cited from earlier work
COX-2 = conditions: after a single dose of 120 mg; ref Dallob et al. [2003]; cited from earlier work
[6] = post-dose, monkeys; ref Riendeau et al. [2001]; cited from earlier work
[7] = patient R02, 50% of peak concentrations
[8] = patient R06, 50% of peak concentrations

Cc1ccc(-c2cc(C(F)(F)F)nn2-c2ccc(S(N)(=O)=O)cc2)cc1 [celecoxib]
Bioavailability [1]: 20–60%

Cc1ccc(-c2ncc(Cl)cc2-c2ccc(S(C)(=O)=O)cc2)cn1 [etoricoxib]
Perioperative side effects ([2]; 120 mg oral on postoperative day 1): no perioperative side effects related to the administration of etoricoxib
Postoperative pain and opioid consumption versus placebo ([2]; both groups received standard IT and parenteral pain medication, study not designed to detect differences): no meaningful differences
CSF concentration ([3]; 1 h later than in plasma): > 29 ng/mL
CSF concentration at 1 h as part of the peak CSF concentration ([3]; 1 h post-dose): 34%
Etoricoxib in tissue exudate ([3]; 2.5 h): virtually no drug detected
Concentration in CSF as fraction of that in plasma at corresponding times ([3]; AUC0–24h and max. concentration ratios): 1/20
Cmax ([3]; CSF, n = 5, mean (± SD)): 68.4 (30.6) ng/mL
Time to plateau in plasma and CSF ([3]; both compartments): about 2 h
Plasma concentration ([3]; during the first hour after 120 mg oral): > 360 ng/mL
Cmax ([3]; human, CSF, oral, 120 mg, c max, n = 5, mean (± SD)): ~70 ng/mL
Tmax ([3]; human, CSF, oral, 120 mg, n = 5, median (range)): 8 h
AUC(0-t) ([3]; human, CSF, po, 120 mg, AUC0–24h, n = 5, 120 mg oral, mean (± SD)): 955 ng·h/mL
Kp at 8 h ([3]; human, CSF/plasma, oral, 120 mg, CSF/plasma conc. ratio at t max, n = 5, mean (± SD), at 8 h): 0.06
Kp ([3]; human, CSF/unbound plasma, oral, 120 mg, CSF/plasma ratio of the unbound fractions (CSF/Pu), at equilibrium (2–24 h), estimated): ~0.56
Cmax ([3]; human, plasma, oral, 120 mg, c max, plasma, n = 5 subgroup, mean (± SD)): 1440 ng/mL
Cmax ([3]; human, plasma, oral, 120 mg, c max, n = 8 (all patients), mean (± SD)): 1740 ng/mL
Tmax ([3]; human, plasma, oral, 120 mg, plasma, n = 5 subgroup, median (range)): 4 h
Tmax ([3]; human, plasma, oral, 120 mg, n = 8 (all patients), median (range)): 3 h
Individual CSF lag times with respect to (50%) peak plasma concentration ([3]; in all but one case): ≤ 2 h
Time to meaningful (COX-2 inhibitory) CSF concentrations ([3]; in nearly all patients): ≤ 2 h
Max. CSF/plasma conc. ratio ([3]; individual maximal concentration ratios, between 3 and 12 h, mean ± SD, n = 5): 7.3 (2.1) %
Time of peak CSF concentration ([3]; mean concentration-time curve, CSF): 8 h
Lag time plasma vs. CSF ([3]; mean of patients): 2 h
Lag time plasma vs. tissue exudate ([3]; mean of patients): 3.8 h
Lag time plasma vs. tissue exudate ([3]; median of patients, without correction for the delay of sampling): 4 h
CSF/plasma ratio AUC0–24h ([3]; n = 5, mean (range) of individual ratios): 4.4% and 4.4 (2–7) %
CSF/plasma conc. ratio at t max ([3]; n = 5, mean (± SD), at 8 h): 6.3 (2.0) %
t max for CSF/plasma conc. ratio ([3]; n = 5, median (range)): 8 (3–12) h
Lag time plasma vs. CSF ([3]; patient R01, 50% of peak concentrations): 1 h
Lag time plasma vs. tissue exudate ([3]; patient R01, with respect to 50% of peak concentrations): 4 h
Lag time plasma vs. CSF [3, 7]: 2 h
Lag time plasma vs. tissue exudate [3, 7]: 4 h
Lag time plasma vs. CSF ([3]; patient R05, in brackets: invalid data due to missing values): (2) h
Lag time plasma vs. CSF [3, 8]: 0 h
Lag time plasma vs. tissue exudate [3, 8]: 1.5 h
Lag time plasma vs. tissue exudate ([3]; patient R07, 50% of peak concentrations): 6.5 h
Lag time plasma vs. CSF ([3]; patient R07, in brackets: invalid data due to missing values): (3) h
Lag time plasma vs. CSF ([3]; patient R09, 50% of peak concentrations): 7 h
CSF peak concentration ([3]; patient R09, 8 h post-medication): 108 ng/mL
Median CSF lag time with respect to 50% of the peak concentration in plasma ([3]; patient R09 not included): 0.5 h
Range of CSF lag time with respect to 50% of the peak concentration in plasma ([3]; patient R09 not included): 0 to 2 h
Lag time plasma vs. tissue exudate ([3]; patient R10, 50% of peak concentrations): 3 h
Lag time plasma vs. CSF ([3]; patient R10, in brackets: invalid data due to missing values): (0) h
Lag time plasma vs. CSF ([3]; patient R12, 50% of peak concentrations): 0 h
PGE2 concentration in tissue exudate, overall for all values (PGE2 Hip, n = 88) ([4]; 120 mg etoricoxib oral, day 1 post-surgery, n = 8, mean (SD)): 11.9 (10.2) ng/mL
PGE2 concentration in tissue exudate ([4]; 0.5 h after 120 mg oral, midpoint of collection interval, mean (SD)): 18.1 (8.8) ng/mL
PGE2 concentration in tissue exudate ([4]; 1.5 h after 120 mg oral, mean (SD)): 24.4 (10.5) ng/mL
PGE2 concentration in tissue exudate ([4]; 2.5 h after 120 mg oral, mean (SD)): 20.9 (16.1) ng/mL
PGE2 concentration in tissue exudate ([4]; 5.0 h after 120 mg oral, mean (SD)): 16.9 (13.6) ng/mL
PGE2 concentration in tissue exudate ([4]; 7.5 h after 120 mg oral, mean (SD)): 12.1 (9.3) ng/mL
PGE2 concentration in tissue exudate ([4]; 9.5 h after 120 mg oral, mean (SD)): 7.9 (6.0) ng/mL
PGE2 concentration in tissue exudate ([4]; 11.5 h after 120 mg oral, mean (SD)): 6.4 (5.1) ng/mL
PGE2 concentration in tissue exudate ([4]; 17.5 h after 120 mg oral, mean (SD)): 6.2 (6.2) ng/mL
PGE2 concentration in tissue exudate ([4]; 23.5 h after 120 mg oral, mean (SD)): 2.3 (0.7) ng/mL
Duration of the significant PGE2 difference to placebo ([4]; till the end of the observation period): 18 h
PGE2 concentration in tissue exudate ([4]; time point Pre (baseline), n = 8, mean (SD)): 7.7 (5.4) ng/mL
Time after medication at which the PGE2 difference to placebo became significant ([4]; tissue exudate samples, material produced about 2 h after medication): 5 h
Time after administration within which etoricoxib interferes with surgical pain ([5]; patients, ref Clarke et al. [2009]): ≤ 2 h
Time after surgery before which etoricoxib was not analgesic ([5]; thyroid surgery, ref Smirnov et al. [2008]): ≥ 6 h
Bound to plasma proteins (plasma proteins): 92%
Ex vivo whole blood IC50 of COX-2 inhibition (COX-2): about 360 ng/mL
Onset of antipyretic action [6]: about 2 h
